Test results as given in ChEMBL document CHEMBL4406880, “Design, synthesis, and bioactivity of dihydropyrimidine derivatives as kinesin spindle protein inhibitors” (Bioorg Med Chem, 2019).

Experiments:
Assay type in all cases: functional
HOP-92 = assay: Growth inhibition of human HOP92 cells incubated for 48 hrs by sulforhodamine B assay; details: HOP-92, 48 h
In short: (§1)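 NCI-60 five-dose assay, SRB end-point, same culture conditions. Compound is tested at tenfold dilutions of 0.01, 0.1, 1, 10 and 100 µM for 48 h at 37 °C, with DMSO/PBS vehicle controls. Percentage growth at each concentration is taken against untreated cells and a time-zero plate. GI50 is 50% net growth decrease, TGI is total growth inhibition, and LC50 is 50% loss of initial cells.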

NCI-H23 [1] = assay: Growth inhibition of human NCI-H23 cells incubated for 48 hrs by sulforhodamine B assay; details: NCI-H23, 48 h
In short: (§2)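 NCI-60 five-dose SRB assay in RPMI 1640 with 5% FBS, 37 °C, 5% CO2. Compound given at five tenfold dilutions, 0.01–100 µM, for 48 h. Adherent cells fixed with TCA, suspension cells with 16% final TCA. Bound SRB read at 515 nm and growth calculated against time-zero and untreated controls. GI50 taken from dose–response curves as the concentration giving a 50% decrease in net cell growth.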

SK-MEL-2 = assay: Growth inhibition of human SK-MEL-2 cells incubated for 48 hrs by sulforhodamine B assay; details: SK-MEL-2, 48 h
In short: (§3)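 NCI-60 five-dose SRB assay. Cells were exposed for 48 h to tenfold dilutions of 0.01, 0.1, 1, 10 and 100 µM, in RPMI 1640 with 5% FBS. Plates fixed with TCA at the time of drug addition served as the time-zero reference. GI50 is the concentration giving a 50% reduction in net growth. TGI is total growth inhibition. LC50 is a net 50% loss of the initial cells.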

SK-MEL-5 = assay: Growth inhibition of human SK-MEL-5 cells incubated for 48 hrs by sulforhodamine B assay; details: SK-MEL-5, 48 h; in short: as §3
CAKI-1 [2] = assay: Growth inhibition of human Caki1 cells incubated for 48 hrs by sulforhodamine B assay; details: CAKI-1, 48 h
In short: (§4)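 NCI-60 five-dose mode: five tenfold dilutions (0.01, 0.1, 1, 10, 100 µM) are applied for 48 h to cells in RPMI 1640 with 5% FBS at 37 °C. Endpoint is TCA fixation with sulforhodamine B read at 515 nm. % growth comes from the 0 h and control absorbances. GI50 is the concentration giving a 50% reduction in net cell growth.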

Hs-578T = assay: Growth inhibition of human Hs 578T cells incubated for 48 hrs by sulforhodamine B assay; in short: as §2
IGROV-1 = assay: Growth inhibition of human IGROV1 cells assessed as cell viability at 100 uM incubated for 48 hrs by sulforhodamine B assay; details: IGROV-1, 48 h, read-out: Activity
KM12 = assay: Growth inhibition of human KM12 cells assessed as cell viability at 100 uM incubated for 48 hrs by sulforhodamine B assay; details: KM12, 48 h, read-out: Activity
HOP-62 [3] = assay: Growth inhibition of human HOP62 cells assessed as cell viability at 100 uM incubated for 48 hrs by sulforhodamine B assay; details: HOP-62, 48 h, read-out: Activity
EKVX = assay: Growth inhibition of human EKVX cells assessed as cell viability at 100 uM incubated for 48 hrs by sulforhodamine B assay; details: read-out: Activity
MDA-MB-231 = assay: Growth inhibition of human MDA-MB-231 cells assessed as cell viability at 1 uM incubated for 48 hrs by sulforhodamine B assay; details: MDA-MB-231, 48 h, read-out: Activity
NCI-H23 [4] = assay: Growth inhibition of human NCI-H23 cells assessed as cell viability at 1 uM incubated for 48 hrs by sulforhodamine B assay; details: NCI-H23, 48 h, read-out: Activity
A498 = assay: Growth inhibition of human A498 cells assessed as cell viability at 0.1 uM incubated for 48 hrs by sulforhodamine B assay; details: A498, 48 h, read-out: Activity; in short: as §4
SK-OV-3 = assay: Growth inhibition of human SKOV3 cells assessed as cell viability at 0.1 uM incubated for 48 hrs by sulforhodamine B assay; details: SK-OV-3, 48 h, read-out: Activity
HOP-62 [5] = assay: Growth inhibition of human HOP62 cells assessed as cell viability at 0.1 uM incubated for 48 hrs by sulforhodamine B assay; details: HOP-62, 48 h, read-out: Activity
HL-60(TB) = assay: Growth inhibition of human HL-60(TB) cells assessed as cell viability at 0.1 uM incubated for 48 hrs by sulforhodamine B assay; details: HL-60, 48 h, read-out: Activity; in short: as §1
RXF 393 = assay: Growth inhibition of human RXF393 cells assessed as cell viability at 0.001 uM incubated for 48 hrs by sulforhodamine B assay relative to control; details: RXF 393, 48 h, read-out: Activity
SK-MEL-28 = assay: Growth inhibition of human SK-MEL-28 cells assessed as cell viability at 0.001 uM incubated for 48 hrs by sulforhodamine B assay relative to control; details: SK-MEL-28, 48 h, read-out: Activity
NCI-H522 = assay: Growth inhibition of human NCI-H522 cells assessed as cell viability at 0.001 uM incubated for 48 hrs by sulforhodamine B assay relative to control; details: NCI-H522, 48 h, read-out: Activity
CCRF-CEM = assay: Growth inhibition of human CCRF-CEM cells assessed as cell viability at 0.001 uM incubated for 48 hrs by sulforhodamine B assay relative to control; details: read-out: Activity
786-0 = assay: Growth inhibition of human 786-0 cells assessed as cell viability at 100 uM incubated for 48 hrs by sulforhodamine B assay; details: 786-0, 48 h, read-out: Activity; in short: as §4
CAKI-1 [6] = assay: Growth inhibition of human Caki1 cells assessed as cell viability at 100 uM incubated for 48 hrs by sulforhodamine B assay; details: CAKI-1, 48 h, read-out: Activity
UO-31 = assay: Growth inhibition of human UO31 cells assessed as cell viability at 100 uM incubated for 48 hrs by sulforhodamine B assay; details: UO-31, 48 h, read-out: Activity
[7] = read-out: LC50 (the source's name)
[8] = read-out: pLC50 (the source's name) (converted)

Question: What does the source list for `CC1=C(C(=O)OCc2ccccc2)C(c2ccc3c(c2)OCO3)n2c(nc3ccccc32)N1` (racemic)?
Answer: LC50 (concentration killing 50% of initial cells) (HOP-92; read-out: LC50): > 100 µM; TGI (HOP-92; read-out: TGI): > 100 µM; LC50 (concentration killing 50% of initial cells) (HOP-92; read-out: pLC50 (converted)): > 100 µM; TGI (HOP-92; read-out: pTGI): > 100 µM; GI50 (NCI-H23 [1]; read-out: GI50): 31.8 µM; LC50 (NCI-H23 [1]; read-out: LC50): > 100 µM; TGI (NCI-H23 [1]; read-out: TGI): > 100 µM; GI50 (NCI-H23 [1]; read-out: pGI50 (converted)): 31.6 µM; LC50 (NCI-H23 [1]; read-out: pLC50 (converted)): > 100 µM; TGI (NCI-H23 [1]; read-out: pTGI): > 100 µM; GI50 (SK-MEL-2; read-out: GI50): 1290 nM; LC50 (SK-MEL-2; read-out: LC50): > 100 µM; TGI (SK-MEL-2; read-out: TGI): > 100 µM; GI50 (SK-MEL-2; read-out: pGI50 (converted)): 1290 nM; LC50 (SK-MEL-2; read-out: pLC50 (converted)): > 100 µM; TGI (SK-MEL-2; read-out: pTGI): > 100 µM; GI50 (SK-MEL-5; read-out: GI50): 540 nM; CC50 (SK-MEL-5; [7]): > 100 µM; TGI (SK-MEL-5; read-out: TGI): > 100 µM; GI50 (SK-MEL-5; read-out: pGI50 (converted)): 537 nM; CC50 (SK-MEL-5; [8]): > 100 µM; TGI (SK-MEL-5; read-out: pTGI): > 100 µM; GI50 (CAKI-1 [2]; read-out: GI50): 280 nM; CC50 (CAKI-1 [2]; [7]): > 100 µM; TGI (CAKI-1 [2]; read-out: TGI): > 100 µM; GI50 (CAKI-1 [2]; read-out: pGI50 (converted)): 282 nM; CC50 (CAKI-1 [2]; [8]): > 100 µM; TGI (CAKI-1 [2]; read-out: pTGI): > 100 µM; GI50 (Hs-578T; read-out: GI50): 280 nM; CC50 (Hs-578T; [7]): > 100 µM; TGI (Hs-578T; read-out: TGI): 23.8 µM; GI50 (Hs-578T; read-out: pGI50 (converted)): 282 nM; CC50 (Hs-578T; [8]): > 100 µM; TGI (Hs-578T; read-out: pTGI (converted)): 24 µM; viability at 100 µM (IGROV-1): 29%; viability at 100 µM (KM12): 18%; viability at 100 µM (HOP-62 [3]): 31%; viability at 100 µM (EKVX): 29%; viability at 1 µM (MDA-MB-231): 56%; viability at 1 µM (NCI-H23 [4]): 54%; viability at 0.1 µM (A498): 95%; viability at 0.1 µM (SK-OV-3): 97%; viability at 0.1 µM (HOP-62 [5]): 96%; viability at 0.1 µM (HL-60(TB)): 97%; viability at 0.001 µM (RXF 393): 92%; viability at 0.001 µM (SK-MEL-28): 98%; viability at 0.001 µM (NCI-H522): 78%; viability at 0.001 µM (CCRF-CEM): 101%; viability at 100 µM (786-0): 22%; viability at 100 µM (CAKI-1 [6]): 23%; viability at 100 µM (UO-31): -7%
